ChEMBL document CHEMBL5058577, “EUbOPEN Chemogenomics Library 2 (Multiplex)” (2022)

System: HEK-293T
Assay: Multiplex assay against HEK293T
Type: toxicity, cell-based
Conditions: human
Outline: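 Imaging took place on a CQ1 microscope at 37°C and 5% CO2 once compound had been added to live cells stained at seeding with Hoechst33342, BioTracker Green Microtubule Cytoskeleton Dye, MitoTracker Red and Annexin V Alexa Fluor 680. CellPathfinder machine-learning gating classed cells as Hoechst high-intensity objects or normal cells, classed normal cells as having healthy, pyknosed or fragmented nuclei, and classed pyknosed cells as mitotic or apoptotic. Tubulin, mitochondrial-mass and membrane-permeability phenotypes are per cents of the healthy-nucleus cells.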

[1] = 12 h, 1 µM, compound concentration 1 uM, replicate 1
[2] = 12 h, 1 µM, compound concentration 1 uM, replicate 2
[3] = 12 h, 10 µM, compound concentration 10 uM, replicate 1
[4] = 12 h, 10 µM, compound concentration 10 uM, replicate 2
[5] = 24 h, 1 µM, compound concentration 1 uM, replicate 1
[6] = 24 h, 1 µM, compound concentration 1 uM, replicate 2
[7] = 24 h, 10 µM, compound concentration 10 uM, replicate 1
[8] = 24 h, 10 µM, compound concentration 10 uM, replicate 2
[9] = 48 h, 1 µM, compound concentration 1 uM, replicate 1
[10] = 48 h, 1 µM, compound concentration 1 uM, replicate 2
[11] = 48 h, 10 µM, compound concentration 10 uM, replicate 1
[12] = 48 h, 10 µM, compound concentration 10 uM, replicate 2

Q: Which results are given for `Cc1ccc(-c2ccc(F)cc2COc2ccc(CCC(=O)O)cc2)cc1`?
A: Population Apoptotic (%) [1]: 42%; Population Fragmented Nuclei (%) [1]: 6%; Population Healthy Nuclei (%) [1]: 82%; Population Hoechst High Intensity Objects (%) [1]: 9%; Population Mitochondria Different-Phenotype (%) [1]: 36%; Population Mitotic Cells (%) [1]: 57%; Population Normal (%) [1]: 90%; Population Tubulin-Different-Phenotype (%) [1]: 18%; Total Cell Count [1]: 465; Population Apoptotic (%) [2]: 33%; Population Healthy Nuclei (%) [2]: 77%; Population Mitochondria Different-Phenotype (%) [2]: 50%; Population Mitotic Cells (%) [2]: 66%; Population Pyknosed Nuclei (%) [2]: 15%; Total Cell Count [2]: 324; Population Apoptotic (%) [3]: 32%; Population Fragmented Nuclei (%) [3]: 10%; Population Healthy Nuclei (%) [3]: 79%; Population Hoechst High Intensity Objects (%) [3]: 7%; Population Mitochondria Different-Phenotype (%) [3]: 46%; Population Mitotic Cells (%) [3]: 67%; Population Normal (%) [3]: 92%; Population Pyknosed Nuclei (%) [3]: 10%; Population Tubulin-Different-Phenotype (%) [3]: 33%; Total Cell Count [3]: 329; Population Apoptotic (%) [4]: 42%; Population Fragmented Nuclei (%) [4]: 7%; Population Healthy Nuclei (%) [4]: 83%; Population Hoechst High Intensity Objects (%) [4]: 6%; Population Mitochondria Different-Phenotype (%) [4]: 58%; Population Mitotic Cells (%) [4]: 57%; Population Normal (%) [4]: 93%; Population Pyknosed Nuclei (%) [4]: 9%; Population Tubulin-Different-Phenotype (%) [4]: 15%; Total Cell Count [4]: 396; Population Apoptotic (%) [5]: 16%; Population Fragmented Nuclei (%) [5]: 10%; Population Healthy Nuclei (%) [5]: 82%; Population Hoechst High Intensity Objects (%) [5]: 3%; Population Mitochondria Different-Phenotype (%) [5]: 16%; Population Mitotic Cells (%) [5]: 84%; Population Normal (%) [5]: 96%; Population Pyknosed Nuclei (%) [5]: 7%; Population Tubulin-Different-Phenotype (%) [5]: 10%; Total Cell Count [5]: 688; Population Apoptotic (%) [6]: 52%; Population Fragmented Nuclei (%) [6]: 9%; Population Healthy Nuclei (%) [6]: 80%; Population Hoechst High Intensity Objects (%) [6]: 7%; Population Mitochondria Different-Phenotype (%) [6]: 33%; Population Mitotic Cells (%) [6]: 47%; Population Normal (%) [6]: 92%; Population Pyknosed Nuclei (%) [6]: 9%; Population Tubulin-Different-Phenotype (%) [6]: 13%; Total Cell Count [6]: 445; Population Apoptotic (%) [7]: 36%; Population Fragmented Nuclei (%) [7]: 11%; Population Healthy Nuclei (%) [7]: 76%; Population Hoechst High Intensity Objects (%) [7]: 5%; Population Mitochondria Different-Phenotype (%) [7]: 30%; Population Mitotic Cells (%) [7]: 63%; Population Normal (%) [7]: 94%; Population Tubulin-Different-Phenotype (%) [7]: 18%; Total Cell Count [7]: 397; Population Apoptotic (%) [8]: 51%; Population Fragmented Nuclei (%) [8]: 6%; Population Healthy Nuclei (%) [8]: 87%; Population Hoechst High Intensity Objects (%) [8]: 3%; Population Mitochondria Different-Phenotype (%) [8]: 37%; Population Mitotic Cells (%) [8]: 48%; Population Normal (%) [8]: 96%; Population Pyknosed Nuclei (%) [8]: 6%; Population Tubulin-Different-Phenotype (%) [8]: 13%; Total Cell Count [8]: 461; Population Apoptotic (%) [9]: 17%; Population Fragmented Nuclei (%) [9]: 15%; Population Healthy Nuclei (%) [9]: 79%; Population Hoechst High Intensity Objects (%) [9]: 1%; Population Mitochondria Different-Phenotype (%) [9]: 7%; Population Mitotic Cells (%) [9]: 82%; Population Normal (%) [9]: 98%; Population Pyknosed Nuclei (%) [9]: 5%; Population Tubulin-Different-Phenotype (%) [9]: 8%; Total Cell Count [9]: 1149; Population Apoptotic (%) [10]: 36%; Population Fragmented Nuclei (%) [10]: 14%; Population Healthy Nuclei (%) [10]: 77%; Population Mitochondria Different-Phenotype (%) [10]: 18%; Population Mitotic Cells (%) [10]: 63%; Population Normal (%) [10]: 97%; Population Pyknosed Nuclei (%) [10]: 8%; Population Tubulin-Different-Phenotype (%) [10]: 9%; Total Cell Count [10]: 631; Population Apoptotic (%) [11]: 24%; Population Fragmented Nuclei (%) [11]: 12%; Population Healthy Nuclei (%) [11]: 78%; Population Mitochondria Different-Phenotype (%) [11]: 17%; Population Mitotic Cells (%) [11]: 75%; Population Normal (%) [11]: 97%; Population Pyknosed Nuclei (%) [11]: 8%; Population Tubulin-Different-Phenotype (%) [11]: 9%; Total Cell Count [11]: 713; Population Apoptotic (%) [12]: 31%; Population Fragmented Nuclei (%) [12]: 15%; Population Healthy Nuclei (%) [12]: 79%; Population Hoechst High Intensity Objects (%) [12]: 4%; Population Mitochondria Different-Phenotype (%) [12]: 16%; Population Mitotic Cells (%) [12]: 68%; Population Normal (%) [12]: 95%; Population Pyknosed Nuclei (%) [12]: 5%; Population Tubulin-Different-Phenotype (%) [12]: 8%; Total Cell Count [12]: 702
